# According to ChEMBL document CHEMBL1143812, “A novel bis-tetrahydrofuranylurethane-containing nonpeptidic protease inhibitor (PI), GRL-98065, is potent against multiple-PI-resistant human immunodeficiency virus in vitro” (Antimicrob Agents Chemother, 2007):
# Tests used:
# [1] = system: Human immunodeficiency virus 1; assay: Antiviral activity against HIV1 BaL R5 subtype B in phytohemagglutininin-activated PBMCs assessed as inhibition of p24 Gag protein expression by MTT assay; assay type: functional, organism-based
# Summary of the method: (§1)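 PHA-activated PBMCs (10^6/ml) infected with 50 TCID50s of each isolate and cultured with or without drug in 10-fold serial dilutions. The read-out was supernatant p24 Gag by chemiluminescent enzyme immunoassay. Assays were run in duplicate or triplicate, with one donor per experiment and three donors in total.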
# [2] = system: Human immunodeficiency virus 1; assay: Antiviral activity against HIV1 LAI in MT2 cells assessed as inhibition of p24 Gag protein expression by MTT assay; assay type: functional, organism-based; settings: Human immunodeficiency virus 1, LAI
# Summary of the method: (§2)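 MT-2 cells (2 × 10^4/ml) were infected with 100 TCID50s of the HIV-1LAI, HIV-2EHO or HIV-2ROD strain. They were cultured with serial drug concentrations at 37°C for 7 days. MTT was then added for 4 h at 37°C, formazan was dissolved in acidified isopropanol with 4% Triton X-100, and optical density was read. EC50 is the mean of three independent experiments, each run in duplicate.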
# [3] = system: Human immunodeficiency virus 1; assay: Antiviral activity against HIV1 MDR/C X4 in phytohemagglutininin-activated PBMCs assessed as inhibition of p24 Gag protein expression by MTT assay; assay type: functional, organism-based
# Summary of the method: as §1, with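 “immunoassay. […]” for “immunoassay.”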
# [4] = Cytotoxicity against human MT2 cells assessed as inhibition of p24 Gag protein expression by MTT assay; assay type: cell-based
# [5] = system: Human immunodeficiency virus 1; assay: Antiviral activity against HIV1 92UG029 X4 subtype A in phytohemagglutininin-activated PBMCs assessed as inhibition of p24 Gag protein expression by MTT assay; assay type: functional, organism-based
# Summary of the method: as §1, with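 “immunoassay. […]” for “immunoassay.”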
# [6] = system: Human immunodeficiency virus 1; assay: Antiviral activity against HIV1 MDR/MM R5 in phytohemagglutininin-activated PBMCs assessed as inhibition of p24 Gag protein expression by MTT assay; assay type: functional, organism-based
# Summary of the method: as §1, with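 “immunoassay. […]” for “immunoassay.”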
# [7] = system: Human immunodeficiency virus 2; assay: Antiviral activity against HIV2 EHO in MT2 cells assessed as inhibition of p24 Gag protein expression by MTT assay; assay type: functional, organism-based; settings: Human immunodeficiency virus 2, EHO; summary of the method: as §2
# [8] = system: Human immunodeficiency virus 1; assay: Antiviral activity against atazanavir-resistant HIV1 in MT4 cells assessed as inhibition of p24 Gag protein expression by MTT assay; assay type: functional, organism-based; settings: Human immunodeficiency virus 1, MT4
# Summary of the method: (§3)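 MT-4 cells (10^5/ml) infected with 100 TCID50s of wild-type or PI-resistant NL4-3 virus and incubated at 37°C with or without graded drug concentrations. On day 7, supernatant p24 Gag was measured by chemiluminescent enzyme immunoassay. […] Assays were run in duplicate or triplicate.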
# [9] = system: Human immunodeficiency virus 1; assay: Antiviral activity against HIV1 MDR/TM X4 in phytohemagglutininin-activated PBMCs assessed as inhibition of p24 Gag protein expression by MTT assay; assay type: functional, organism-based
# Summary of the method: as §1, with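 “immunoassay. […]” for “immunoassay.”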
# [10] = system: Human immunodeficiency virus 1; assay: Antiviral activity against HIV1 MDR/B X4 in phytohemagglutininin-activated PBMCs assessed as inhibition of p24 Gag protein expression by MTT assay; assay type: functional, organism-based
# Summary of the method: as §1, with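 “immunoassay. […]” for “immunoassay.”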
# [11] = system: Human immunodeficiency virus 1; assay: Antiviral activity against HIV1 GRL98065p30 in MT4 cells assessed as inhibition of p24 Gag protein expression by MTT assay; assay type: functional, organism-based; settings: Human immunodeficiency virus 1, MT4; summary of the method: as §3
# [12] = system: Human immunodeficiency virus 1; assay: Antiviral activity against HIV1 GRL98065p40 in MT4 cells assessed as inhibition of p24 Gag protein expression by MTT assay; assay type: functional, organism-based; settings: Human immunodeficiency virus 1, MT4; summary of the method: as §3
# [13] = system: Human immunodeficiency virus 1; assay: Antiviral activity against saquinavir-resistant HIV1 in MT4 cells assessed as inhibition of p24 Gag protein expression by MTT assay; assay type: functional, organism-based; settings: Human immunodeficiency virus 1, MT4; summary of the method: as §3
# [14] = system: Human immunodeficiency virus 1; assay: Antiviral activity against HIV1 MDR/G X4 in phytohemagglutininin-activated PBMCs assessed as inhibition of p24 Gag protein expression by MTT assay; assay type: functional, organism-based; summary of the method: as §1
# [15] = system: Human immunodeficiency virus 1; assay: Antiviral activity against HIV1 97ZA003 R5 subtype C in phytohemagglutininin-activated PBMCs assessed as inhibition of p24 Gag protein expression by MTT assay; assay type: functional, organism-based
# Summary of the method: as §1, with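 “immunoassay. […]” for “immunoassay.”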
# [16] = system: Human immunodeficiency virus 1; assay: Antiviral activity against idinavir-resistant HIV1 in MT4 cells assessed as inhibition of p24 Gag protein expression by MTT assay; assay type: functional, organism-based; settings: Human immunodeficiency virus 1, MT4; summary of the method: as §3
# [17] = system: Human immunodeficiency virus 1; assay: Antiviral activity against HIV1 NL4-3 in MT4 cells by MTT assay; assay type: functional, organism-based; settings: Human immunodeficiency virus 1, NL4-3, MT4
# [18] = system: Human immunodeficiency virus 1; assay: Antiviral activity against HIV1 92TH019 R5 subtype E in phytohemagglutininin-activated PBMCs assessed as inhibition of p24 Gag protein expression by MTT assay; assay type: functional, organism-based
# Summary of the method: as §1, with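 “immunoassay. […]” for “immunoassay.”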
# [19] = system: Human immunodeficiency virus 1; assay: Antiviral activity against nelfinavir-resistant HIV1 in MT4 cells assessed as inhibition of p24 Gag protein expression by MTT assay; assay type: functional, organism-based; settings: Human immunodeficiency virus 1, MT4; summary of the method: as §3
# [20] = system: Human immunodeficiency virus 1; assay: Antiviral activity against HIV1 92UG037 subtype A R5 in phytohemagglutininin-activated PBMCs assessed as inhibition of p24 Gag protein expression by MTT assay; assay type: functional, organism-based
# Summary of the method: as §1, with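 “immunoassay. […]” for “immunoassay.”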
# [21] = system: Human immunodeficiency virus 2; assay: Antiviral activity against HIV2 ROD in MT2 cells assessed as inhibition of p24 Gag protein expression by MTT assay; assay type: functional, organism-based; settings: Human immunodeficiency virus 2, ROD; summary of the method: as §2
# [22] = system: Human immunodeficiency virus 1; assay: Antiviral activity against HIV1 GRL98065p20 in MT4 cells assessed as inhibition of p24 Gag protein expression by MTT assay; assay type: functional, organism-based; settings: Human immunodeficiency virus 1, MT4; summary of the method: as §3
# [23] = system: Human immunodeficiency virus 1; assay: Antiviral activity against lopinavir-resistant HIV1 in MT4 cells assessed as inhibition of p24 Gag protein expression by MTT assay; assay type: functional, organism-based; settings: Human immunodeficiency virus 1, MT4; summary of the method: as §3
# [24] = system: Human immunodeficiency virus 1; assay: Antiviral activity against wild type HIV1 ERS104prc X4 in phytohemagglutininin-activated PBMCs assessed as inhibition of p24 Gag protein expression by MTT assay; assay type: functional, organism-based; summary of the method: as §1
# [25] = system: Human immunodeficiency virus 1; assay: Antiviral activity against amprenavir-resistant HIV1 in MT4 cells assessed as inhibition of p24 Gag protein expression by MTT assay; assay type: functional, organism-based; settings: Human immunodeficiency virus 1, MT4; summary of the method: as §3
# [26] = system: Human immunodeficiency virus 1; assay: Antiviral activity against HIV1 MDR/JSL R5 in phytohemagglutininin-activated PBMCs assessed as inhibition of p24 Gag protein expression by MTT assay; assay type: functional, organism-based
# Summary of the method: as §1, with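 “immunoassay. […]” for “immunoassay.”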
# [27] = system: Human immunodeficiency virus 1; assay: Antiviral activity against ritonavir-resistant HIV1 in MT4 cells assessed as inhibition of p24 Gag protein expression by MTT assay; assay type: functional, organism-based; settings: Human immunodeficiency virus 1, MT4; summary of the method: as §3
SMILES,EC50 [2] [nM],EC50 [3] [nM],CC50 [4] [nM],EC50 [5] [nM],EC50 [6] [nM],EC50 [7] [nM],EC50 [8] [nM],EC50 [9] [nM],EC50 [10] [nM],EC50 [11] [nM],EC50 [12] [nM],EC50 [13] [nM],EC50 [16] [nM],EC50 [19] [nM],EC50 [21] [nM],EC50 [22] [nM],EC50 [24] [nM],EC50 [25] [nM],EC50 [26] [nM],EC50 [27] [nM],also measured
CC(C)(C)NC(=O)[C@@H]1C[C@@H]2CCCC[C@@H]2CN1C[C@@H](O)[C@H](Cc1ccccc1)NC(=O)[C@H](CC(N)=O)NC(=O)c1ccc2ccccc2n1,8,35,16400,4.8,140,3,37,180,270,22,32,> 1000,59,24,4.3,12,8,31,290,10,EC50 [1]: 8.3 nM; EC50 [14]: 33 nM; EC50 [15]: 6.7 nM; EC50 [17]: 7 nM; EC50 [18]: 3 nM; EC50 [20]: 3.2 nM; EC50 [23]: 32 nM
CC(C)CN(C[C@@H](O)[C@H](Cc1ccccc1)NC(=O)O[C@H]1CCOC1)S(=O)(=O)c1ccc(N)cc1,36,–,> 100000,46,480,250,200,300,360,330,> 1000,330,170,60,570,58,29,> 1000,430,280,EC50 [15]: 33 nM; EC50 [18]: 21 nM; EC50 [20]: 27 nM; EC50 [23]: 310 nM
CC(C)CN(C[C@@H](O)[C@H](Cc1ccccc1)NC(=O)O[C@H]1CO[C@H]2OCC[C@H]21)S(=O)(=O)c1ccc(N)cc1,3.9,9,83100,–,16,8,3.4,4.3,40,36,210,5.8,15,3.3,6.8,21,3.8,330,27,18,EC50 [14]: 7 nM
CC(C)CN(C[C@@H](O)[C@H](Cc1ccccc1)NC(=O)O[C@H]1CO[C@H]2OCC[C@H]21)S(=O)(=O)c1ccc2c(c1)OCO2,0.5,2.7,35700,0.5,3.8,3.2,1.5,3.2,3.9,8,180,6,3.7,2.4,4.5,3.8,0.5,32,6,2.5,EC50 [1]: 0.2 nM; EC50 [14]: 3.4 nM; EC50 [15]: 0.5 nM; EC50 [17]: 0.3 nM; EC50 [18]: 0.3 nM; EC50 [20]: 0.4 nM; EC50 [23]: 7.5 nM
